For data set [1], the target named is Human immunodeficiency virus type 1 reverse transcriptase (Human immunodeficiency virus 1) (UniProt Q72547). The data set can be described thus: Binding affinity to HIV1 reverse transcriptase assessed as compound-terminated template/primer translocation from N-site to P-site of enzyme preincubated for 20 mins prior to TTP addition measured after 10 mins by gel electrophoretic analysis. In outline:
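50 nM 32P-labelled primer/RNA template with 300 nM RT in 120 mM Na cacodylate pH 7.0, 20 mM NaCl, 6 mM MgCl2 and 100 μM AZT-TP or triphosphate analogue, 20 min at 37°C, for chain-terminator incorporation. Varying TTP then added for 10 min, followed by 500 μM Fe(NH4)2SO4 cleavage. Products resolved by denaturing gel electrophoresis.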

Data set [2] has the same target. The data set can be described thus: Induction of AZT-resistant HIV1 reverse transcriptase assessed as rate of ATP-mediated excision of chain-terminating nucleotides by phosphorimaging analysis. In outline: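 5'-32P-labelled DNA primer annealed 1:1.5 to 40-nt RNA template, then chain-terminated with AZT-TP or the triphosphate analogue. AZT-resistant RT and terminated template/primer (2:1) in 50 mM Tris-HCl pH 8.0, 50 mM KCl. Started with 6 mM MgCl2 and 3 mM pyrophosphatase-pretreated ATP, 37°C. Stopped at timed points with formamide/EDTA dye and resolved by denaturing gel.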

The subject of data set [3] is Human immunodeficiency virus 1. Description: Antiviral activity against NNRTI-resistant Human immunodeficiency virus 1. In kind it is functional, organism-based.
Data set [4] concerns Human immunodeficiency virus 1. Description: Antiviral activity against AZT-resistant Human immunodeficiency virus 1 expressing D67N/K70R/T215F/K219Q reverse transcriptase mutation. Format: functional, organism-based.
Data set [5] relates to Human immunodeficiency virus 1. Description: Antiviral activity against wild type Human immunodeficiency virus 1 expressing p24 infected in human HeLa P4/R5 cells preincubated for 16 hrs prior to virus infection measured after 48 hrs by beta-galactosidase-based single replication cycle assay. In kind it is functional, organism-based. Particulars: for EC50: Human immunodeficiency virus 1, P4/R5. In outline:
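P4R5 indicator cells express CD4, CXCR4, CCR5 and an HIV LTR-driven β-galactosidase reporter, and were kept in DMEM/10% FBS with puromycin. Cells were seeded at 5×10^3 per well and exposed to varying drug concentrations for 16 h. They were then inoculated with 25 ng HIV-1 p24 per well. Infection was quantified 48 h post-infection by fluorescence-based β-galactosidase detection.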

The nature of data set [6]: (§1) Cytotoxicity against human CEM-SS cells assessed as cell viability after 6 days by MTS assay. In kind it is cell-based. Particulars: CEM-SS cells. A general note: Tetrazolium assays rely on reduction of a dye to a coloured formazan, in cell work by metabolically active cells.
The subject of data set [7] is Human immunodeficiency virus 1. The data set can be described thus: Antiviral activity against Human immunodeficiency virus 1 3B infected in human CEM-SS cells assessed as inhibition of virus-induced cytopathic effect after 6 days by MTS assay. To be noted: 144 h. In kind it is functional, organism-based.
Data set [8] concerns the target Human immunodeficiency virus type 1 reverse transcriptase (Human immunodeficiency virus 1, UniProt Q72547). The data set can be described thus: Inhibition of HIV1 reverse transcriptase-mediated [H3]TTP incorporation into poly(rA)-oligo(dT)16 DNA preincubated for 5 mins prior to primer/template and substrate addition by liquid scintillation spectrometric analysis. In outline: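 10 nM wt HIV-1 RT preincubated 5 min with inhibitor in DMSO (1% final), then 40 nM poly(rA)-oligo(dT)16 and 10 μM [3H]TTP added. Buffer 50 mM Tris-HCl pH 8.0, 60 mM KCl, 10 mM MgCl2; 20 min at 37°C. Quenched with cold 10% TCA/20 mM pyrophosphate, glass-fibre filtered, washed with TCA and ethanol, incorporation counted by liquid scintillation.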

Data set [9] relates to Human immunodeficiency virus 1. Description: Ratio of EC50 for NNRTI-resistant Human immunodeficiency virus 1 to EC50 for wild type Human immunodeficiency virus 1 expressing p24. In kind it is functional.
Data set [10] has as its system Human immunodeficiency virus 1. Description: Ratio of EC50 for AZT-resistant Human immunodeficiency virus 1 to EC50 for wild type Human immunodeficiency virus 1 expressing p24. Format: functional.
The nature of data set [11]: Therapeutic index, ratio of CC50 for human CEM-SS cells to EC50 for Human immunodeficiency virus 1 3B. In kind it is cell-based. To be noted: read-out: Ratio CC50/EC50.
For data set [12], the system named is CEM-SS. The description is as §1. In kind it is cell-based. To be noted: cem-ss, 144 h.
Data set [13] concerns CEM-SS. The data set can be described thus: Cytotoxicity against human CEM-SS cells assessed as cell viability at 10 uM after 6 days by MTS assay relative to control. Format: cell-based. To be noted: 144 h.
Data set [14] concerns Human immunodeficiency virus 1. Description: Antiviral activity against Human immunodeficiency virus 1 3B infected in human CEM-SS cells assessed as inhibition of virus-induced cytopathic effect at 10 uM after 6 days by MTS assay relative to control. In kind it is functional. To be noted: 144 h. On the technique in general: Cytopathic effects are the visible damage that an infection or toxin causes in cultured cells.

Data set [15] addresses Human immunodeficiency virus type 1 reverse transcriptase (Human immunodeficiency virus 1) (UniProt Q72547). The data set can be described thus: Binding affinity to HIV1 reverse transcriptase assessed as compound incorporation into DNA by primer extension assay.

The source made the active and inactive calls. The rule behind the calls is not given here.

With `Cc1cn([C@H]2C[C@H](N=[N+]=[N-])[C@@H](CO)O2)c(=O)[nH]c1=O` [ZIDOVUDINE], in data set [1], the outcome was Active. The Activity in data set [2] was found to be 0.024 min⁻¹. The EC50 – broadly, the concentration at which the effect is half-maximal – is 120 nM in [3], 7900 nM in data set [4], 140 nM in [5] and 5.3 nM in [7]. Besides, the CC50 (as a rule, the concentration at which the toxic effect on the cells reaches its halfway point) at 144 h in data set [6] is more than 1000 nM.

For the compound `Cc1cn([C@H]2C[C@H](n3nncc3-c3cc4ccccc4c4ccccc34)[C@@H](COP(=O)(O)OP(=O)(O)OP(=O)(O)O)O2)c(=O)[nH]c1=O`, the IC50 – broadly, the midpoint of a concentration-inhibition curve – in data set [8] is 11800 nM.

`Cc1cn([C@H]2C[C@H](n3nncc3-c3cccc4ccccc34)[C@@H](CO)O2)c(=O)[nH]c1=O`: the entries for the “Ratio EC50” value in [9] and in data set [10] were 0.6 and 9, respectively. Also, the EC50 in [3] is 600 nM; in data set [4] it was 9100 nM; in [5], 1000 nM; in [7], 67 nM. Moreover, the values for the Activity entry (in [5]; with CEM-SS [13]) were “Dose-dependent effect” and 100%, respectively. For the same compound, in data set [11], the selectivity ratio is 910. For the same compound, the CC50 with CEM-SS [12] is 61000 nM. Further, the inhibition (commonly the relative decrease from the control value, in per cent) at 10 µM in data set [14] was found to be 83%.

On to `Cc1cn([C@H]2C[C@H](O)[C@@H](COP(=O)(O)OP(=O)(O)OP(=O)(O)O)O2)c(=O)[nH]c1=O`, for which the result in data set [15] was Active.

For `Cc1cn([C@H]2C[C@H](n3nncc3-c3cccc4ccccc34)[C@@H](COP(=O)(O)OP(=O)(O)OP(=O)(O)O)O2)c(=O)[nH]c1=O`, the result in data set [1] was Active. Besides, the Activity in data set [2] stood at 0.0126 min⁻¹. The compound further had an IC50 in data set [8] of 3700 nM.

The values are drawn from ChEMBL document CHEMBL3085754, “Clicking 3'-azidothymidine into novel potent inhibitors of human immunodeficiency virus” (J Med Chem, 2013).
